Experimental findings from ChEMBL document CHEMBL4706770, “SD-91 as A Potent and Selective STAT3 Degrader Capable of Achieving Complete and Long-Lasting Tumor Regression” (ACS Med Chem Lett, 2021) are described below.

Data set [1] deals with Signal transducer and activator of transcription 3 (Homo sapiens, UniProt P40763). Put plainly: Induction of STAT3 degradation in human SUP-M2 cells incubated for 4 hrs by western blot analysis. Format: cell-based. The gist of the method:
(§1)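 Cells treated 4 h with compounds across 25 nM to 100 μM; STAT proteins detected by Western blot with GAPDH as loading control; STAT3 DC50 estimated by densitometry of STAT3 relative to GAPDH. Applies to MOLM-16 for all STATs, and to SU-DHL-1 and SUP-M2 for STAT3.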

The subject of a further data set is Mus musculus. Kind of data set: In vivo induction of STAT3 degradation in SCID mouse xenografted with human SU-DHL-1 cells assessed as reduction in total STAT3 level in tumor tissue at 50 mg/kg, iv measured after 24 hrs by immunoblotting analysis. The class given is functional, organism-based. The essentials:
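SCID mice bearing MOLM-16 or SU-DHL-1 xenografts given a single iv dose of 50 mg/kg or dosing vehicle. Tumor lysates immunoblotted for p-STAT3 Y705 and total STAT3 at time points up to 48 h (MOLM-16) and 24 h (SU-DHL-1).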

Data set [2] can be described thus: Drug metabolism buffer pH 4 assessed as conversion to 5-amino-4-(4-(8-((5S,8S,10aR)-8-((S)-5-amino-1-(benzhydrylamino)-1,5-dioxopentan-2-ylcarbamoyl)-6-oxo-5-(5-(phosphonocarbonyl)-1H-indole-2-carboxamido)octahydropyrrolo[1,2-a][1,5]diazocin-3(4H)-yl)-8-oxooct-1-ynyl)-1-oxoisoindolin-2-yl)-5-oxopentanoic acid measured upto 100 hrs by LC/MS/MS analysis. As to conditions: time hrs <=100. The gist of the method: (§2)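 Parent compound incubated in buffer at pH 4 or pH 8, at room temperature or 37 °C. Percentages of the parent, the hydrolysis product and the glutarimide ring-opened product followed over time, up to 96 h.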

Data set [3] addresses Protein cereblon/Signal transducer and activator of transcription 6 (Homo sapiens) (UniProt P42226+Q96SW2). Kind of data set: In vivo protac activity at CRBN/STAT6 degradation in SCID mouse xenografted with human MOLM16 cells assessed as reduction in STAT6 in tumor tissue at 50 mg/kg, iv measured after 24 hrs by immunoblotting analysis. The class given is functional, organism-based. The essentials:
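SCID mice bearing MOLM-16 tumors given a single iv dose of 50 mg/kg or dosing vehicle. Tumor lysates immunoblotted for STAT3, STAT1 and STAT6 at time points from 1 h to at least 24 h.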

Data set [4] in a line: Drug uptake in SCID mouse xenografted with human MOLM16 cells assessed as (2-(((5S,8S,10aR)-8-(((S)-5-amino-1-(benzhydrylamino)-1,5-dioxopentan-2-yl)carbamoyl)-3-(8-(2-(2,6-dioxopiperidin-3-yl)-1-oxoisoindolin-4-yl)oct-7-yno yl)-6-oxodecahydropyrrolo[1,2-a][1,5]diazocin-5-yl)carbamoyl)-1H-indole-5-carbonyl)phosphonic acid level in plasma at 50 mg/kg, iv measured after 1 hrs by LC-MS/MS. Format: ADME, organism-based. As to conditions: in vivo. The essentials: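 SCID mice bearing MOLM-16 xenografts given a single iv dose of 50 mg/kg. Concentrations of parent and hydrolysis product measured in plasma (ng/mL) and tumor tissue (ng/g) at 1, 6 and 24 h.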

Data set [5] addresses Protein cereblon/Signal transducer and activator of transcription 2 (Homo sapiens) (UniProt Q96SW2+P52630). Put plainly: Protac activity at CRBN/STAT2 in human MOLM16 cells assessed as STAT2 degradation at 0.25 to 100 uM incubated for 4 hrs by Western blot analysis. The class given is cell-based. To be noted: dose 0.25-100 µM. The gist of the method: as §1
Data set [6] is described as follows: Drug metabolism in complete cell culture medium assessed as (2-(((5S,8S,10aR)-8-(((S)-5-amino-1-(benzhydrylamino)-1,5-dioxopentan-2-yl)carbamoyl)-3-(8-(2-(2,6-dioxopiperidin-3-yl)-1-oxoisoindolin-4-yl)oct-7-ynoyl)-6-oxodecahydropyrrolo[1,2-a][1,5]diazocin-5-yl)carbamoyl)-1H-indole-5-carbonyl)phosphonic acid after 24 hrs by LC/MS/MS analysis. The gist of the method:
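Parent compound incubated in the cell culture medium used for the cellular assays, with or without cells, at 37 °C. Percentages of the hydrolysis product and the glutarimide ring-opened product measured at time points up to 96 h.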

Data set [7] in a line: Drug metabolism in buffer pH 4 assessed as conversion to (2-(((5S,8S,10aR)-8-(((S)-5-amino-1-(benzhydrylamino)-1,5-dioxopentan-2-yl)carbamoyl)-3-(8-(2-(2,6-dioxopiperidin-3-yl)-1-oxoisoindolin-4-yl)oct-7-ynoyl)-6-oxodecahydropyrrolo[1,2-a][1,5]diazocin-5-yl)carbamoyl)-1H-indole-5-carbonyl)phosphonic acid by measured after 2 days at 37 degC by LC/MS/MS analysis. To be noted: time 2.0 day. The essentials:
as §2

A short description of data set [8]: Drug metabolism buffer pH 4 assessed as conversion to (2-(((5S,8S,10aR)-8-(((S)-5-amino-1-(benzhydrylamino)-1,5-dioxopentan-2-yl)carbamoyl)-3-(8-(2-(2,6-dioxopiperidin-3-yl)-1-oxoisoindolin-4-yl)oct-7-ynoyl)-6-oxodecahydropyrrolo[1,2-a][1,5]diazocin-5-yl)carbamoyl)-1H-indole-5-carbonyl)phosphonic acid by measured after 96 hrs at 37 degC by LC/MS/MS analysis.

Data set [9] addresses Protein cereblon/Signal transducer and activator of transcription 3 (Homo sapiens, UniProt P40763+Q96SW2). Put plainly: Protac activity at CRBN/STAT3 in human SUP-M2 cells assessed as degradation of STAT3 incubated for 4 hrs by western blot analysis. Format: cell-based. The essentials:
as §1

Activity calls are given as the source filed them. The calls are words filed in the database; no cut-off is given here.

Sequence of Protein cereblon/Signal transducer and activator of transcription 2 (Homo sapiens) (P52630 whole entry, looked up): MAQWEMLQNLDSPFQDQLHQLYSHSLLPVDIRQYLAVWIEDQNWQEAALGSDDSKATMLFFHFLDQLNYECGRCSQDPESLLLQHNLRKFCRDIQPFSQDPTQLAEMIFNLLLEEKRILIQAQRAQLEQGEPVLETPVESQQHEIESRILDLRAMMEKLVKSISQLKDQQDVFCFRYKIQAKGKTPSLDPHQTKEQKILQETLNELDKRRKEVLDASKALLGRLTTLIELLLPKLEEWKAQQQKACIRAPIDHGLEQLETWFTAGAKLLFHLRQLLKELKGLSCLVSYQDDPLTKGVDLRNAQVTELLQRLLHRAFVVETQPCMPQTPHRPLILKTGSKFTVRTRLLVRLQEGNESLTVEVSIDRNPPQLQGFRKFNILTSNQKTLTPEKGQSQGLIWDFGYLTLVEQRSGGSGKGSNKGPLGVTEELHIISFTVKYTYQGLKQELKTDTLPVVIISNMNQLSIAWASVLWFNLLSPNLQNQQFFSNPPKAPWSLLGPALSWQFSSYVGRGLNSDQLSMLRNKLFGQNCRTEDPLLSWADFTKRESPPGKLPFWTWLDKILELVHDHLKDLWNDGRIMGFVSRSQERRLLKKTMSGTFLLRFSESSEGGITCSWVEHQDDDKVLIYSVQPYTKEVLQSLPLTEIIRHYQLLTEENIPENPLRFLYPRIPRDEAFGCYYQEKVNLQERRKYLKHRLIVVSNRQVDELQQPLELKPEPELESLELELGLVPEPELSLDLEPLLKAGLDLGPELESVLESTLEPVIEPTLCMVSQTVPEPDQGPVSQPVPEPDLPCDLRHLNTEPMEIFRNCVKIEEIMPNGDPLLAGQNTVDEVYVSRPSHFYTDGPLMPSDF
Sequence of Protein cereblon/Signal transducer and activator of transcription 2 (Homo sapiens) (Q96SW2 whole entry, looked up): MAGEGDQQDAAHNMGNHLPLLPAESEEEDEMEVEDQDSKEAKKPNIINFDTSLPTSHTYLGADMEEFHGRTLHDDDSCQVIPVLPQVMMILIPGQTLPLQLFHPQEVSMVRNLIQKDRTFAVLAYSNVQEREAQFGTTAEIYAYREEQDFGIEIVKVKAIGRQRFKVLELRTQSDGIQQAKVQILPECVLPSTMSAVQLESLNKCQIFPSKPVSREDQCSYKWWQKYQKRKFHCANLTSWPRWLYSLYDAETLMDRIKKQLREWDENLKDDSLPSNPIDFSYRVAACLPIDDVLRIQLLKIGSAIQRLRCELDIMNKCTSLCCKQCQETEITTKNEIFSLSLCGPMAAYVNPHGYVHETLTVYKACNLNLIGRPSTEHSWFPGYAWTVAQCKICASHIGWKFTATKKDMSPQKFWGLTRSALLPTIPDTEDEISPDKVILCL
Sequence of Protein cereblon/Signal transducer and activator of transcription 3 (P40763 whole entry): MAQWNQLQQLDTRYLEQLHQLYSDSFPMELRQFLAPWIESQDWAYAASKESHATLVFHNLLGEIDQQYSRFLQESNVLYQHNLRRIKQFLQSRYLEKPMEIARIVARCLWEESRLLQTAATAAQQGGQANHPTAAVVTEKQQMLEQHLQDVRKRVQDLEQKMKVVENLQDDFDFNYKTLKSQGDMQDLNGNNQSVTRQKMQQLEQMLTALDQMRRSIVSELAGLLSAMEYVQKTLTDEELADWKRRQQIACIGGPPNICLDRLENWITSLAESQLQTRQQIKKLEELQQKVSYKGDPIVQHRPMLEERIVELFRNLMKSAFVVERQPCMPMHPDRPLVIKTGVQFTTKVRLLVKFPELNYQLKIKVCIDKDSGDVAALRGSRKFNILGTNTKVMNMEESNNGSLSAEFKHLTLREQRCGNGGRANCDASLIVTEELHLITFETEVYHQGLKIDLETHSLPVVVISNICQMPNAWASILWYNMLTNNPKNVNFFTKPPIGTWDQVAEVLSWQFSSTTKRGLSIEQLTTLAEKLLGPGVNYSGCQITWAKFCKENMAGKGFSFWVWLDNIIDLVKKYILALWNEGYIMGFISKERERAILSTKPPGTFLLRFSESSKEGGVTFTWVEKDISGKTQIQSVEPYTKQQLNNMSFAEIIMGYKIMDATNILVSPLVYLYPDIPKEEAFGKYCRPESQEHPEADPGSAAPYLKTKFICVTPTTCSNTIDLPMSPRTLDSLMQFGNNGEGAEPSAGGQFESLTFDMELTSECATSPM
Sequence of Protein cereblon/Signal transducer and activator of transcription 3 (Q96SW2 whole entry): as the sequence (Q96SW2 whole entry, looked up) above
Sequence of Signal transducer and activator of transcription 3 (P40763 whole entry): as the sequence (P40763 whole entry) above
Sequence of Protein cereblon/Signal transducer and activator of transcription 6 (Homo sapiens) (P42226 2-847 limits assumed): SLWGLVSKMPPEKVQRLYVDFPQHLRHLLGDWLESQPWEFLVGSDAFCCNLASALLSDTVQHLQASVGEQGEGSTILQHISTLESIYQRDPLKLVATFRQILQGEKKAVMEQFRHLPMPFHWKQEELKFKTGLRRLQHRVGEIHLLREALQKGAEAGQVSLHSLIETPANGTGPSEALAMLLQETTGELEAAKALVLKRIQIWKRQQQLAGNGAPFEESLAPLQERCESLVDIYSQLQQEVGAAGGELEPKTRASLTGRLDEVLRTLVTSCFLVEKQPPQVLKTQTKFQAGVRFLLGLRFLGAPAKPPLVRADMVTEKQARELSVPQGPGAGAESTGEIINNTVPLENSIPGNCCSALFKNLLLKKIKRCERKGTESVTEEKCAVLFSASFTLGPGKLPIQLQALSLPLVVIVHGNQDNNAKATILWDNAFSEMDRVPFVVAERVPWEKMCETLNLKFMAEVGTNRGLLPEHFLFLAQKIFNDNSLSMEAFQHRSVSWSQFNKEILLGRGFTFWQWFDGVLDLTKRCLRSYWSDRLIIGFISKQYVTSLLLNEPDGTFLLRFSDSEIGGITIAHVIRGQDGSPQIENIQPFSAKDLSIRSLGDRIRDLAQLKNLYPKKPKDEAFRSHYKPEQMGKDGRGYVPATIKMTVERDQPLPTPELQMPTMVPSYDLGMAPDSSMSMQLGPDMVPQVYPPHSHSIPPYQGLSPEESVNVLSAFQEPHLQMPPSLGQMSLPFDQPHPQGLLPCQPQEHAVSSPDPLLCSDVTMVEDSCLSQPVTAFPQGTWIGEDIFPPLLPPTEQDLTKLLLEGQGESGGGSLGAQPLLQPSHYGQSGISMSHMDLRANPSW
Sequence of Protein cereblon/Signal transducer and activator of transcription 6 (Homo sapiens) (Q96SW2 whole entry partner): as the sequence (Q96SW2 whole entry, looked up) above

For the molecule `NC(=O)CC[C@H](NC(=O)[C@@H]1CC[C@@H]2CCN(C(=O)CCCCCC#Cc3cccc4c3CN(C3CCC(=O)NC3=O)C4=O)C[C@H](NC(=O)c3cc4cc(C(=O)P(=O)(O)O)ccc4[nH]3)C(=O)N21)C(=O)NC(c1ccccc1)c1ccccc1` (stereo not given in full), in data set [1], the DC50 was determined as 1200 nM. The result in the data set on Mus musculus was Active.
Take `NC(=O)CC[C@H](NC(=O)[C@@H]1CC[C@@H]2CCN(C(=O)CCCCCC#Cc3cccc4c3CN(C3CCC(=O)NC3=O)C4=O)C[C@H](NC(=O)c3cc4cc(C(F)(F)P(=O)(O)O)ccc4[nH]3)C(=O)N21)C(=O)NC(c1ccccc1)c1ccccc1` (stereo not given in full): the Drug metabolism result in [2] is “Metabolite not detected”; in [6], 90%; in data set [7] it was 50%; in [8], 25%. Besides, the result in data set [3] and in [5] was inactive. Besides, the Drug uptake in [4] was found to be 48476 ng/mL. In addition, the DC50 in data set [9] is 2500 nM.
